Experimental data from ChEMBL document CHEMBL1132472, “Synthesis and pharmacological evaluation of some 8-cyanopyrido[3', 2':4,5]thieno[3,2-d]triazine derivatives as inhibitors of nitric oxide and eicosanoid biosynthesis” (J Med Chem, 1999).

What was measured:
[1] = species: Mus musculus; experiment: (§1) Ability to inhibit the accumulation of PGE-2 in stimulated murine peritoneal macrophages; type: functional
Procedure, shortened: (§2)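 Mouse peritoneal macrophages were elicited by ip thioglycolate (10%) and collected by lavage 4 days later. Adherent cells were stimulated with E. coli LPS (10 µg/mL) at 37 °C for 24 h with compound or vehicle. Supernatant PGE₂ was measured by radioimmunoassay. IC50 was calculated from at least four significant concentrations (n = 6).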

[2] = species: Mus musculus; experiment: as §1; type: functional; design: concentration or dose not given beside the values; procedure, shortened: as §2
[3] = species: Mus musculus; experiment: (§3) Ability to inhibit the generation of NO by stimulated murine peritoneal macrophages; type: functional; design: concentration or dose not given beside the values
Procedure, shortened: (§4)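 Thioglycolate-elicited mouse peritoneal macrophages (lavage 4 days after ip 10% thioglycolate), adhered 2 h at 37 °C in arginine (1 mM)-containing buffered medium with 10% FBS. Cells stimulated with E. coli LPS 10 µg/mL for 24 h at 37 °C with test compound or vehicle. Supernatant nitrite measured fluorimetrically. IC50 from ≥4 concentrations (n = 6). Mean ± SEM.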

[4] = molecular target: Prostaglandin G/H synthase 1 (Homo sapiens) (UniProt P23219); experiment: In vitro activity at a concentration of 10 uM against Prostaglandin G/H synthase 1
Procedure, shortened: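 Microsomes were prepared by 2000g spin for 5 min, then 100000g for 100 min, both at 4 °C. Microsomes (20 µg protein/tube) were incubated with arachidonic acid plus compound at 10 µM or vehicle. TXB₂ formed was measured by radioimmunoassay.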

[5] = molecular target: T1, Nitric oxide synthase, inducible (Mus musculus) (UniProt P29477); experiment: In vitro activity at a concentration of 10 uM against Inducible nitric oxide synthase (iNOS)
T1 sequence (whole entry): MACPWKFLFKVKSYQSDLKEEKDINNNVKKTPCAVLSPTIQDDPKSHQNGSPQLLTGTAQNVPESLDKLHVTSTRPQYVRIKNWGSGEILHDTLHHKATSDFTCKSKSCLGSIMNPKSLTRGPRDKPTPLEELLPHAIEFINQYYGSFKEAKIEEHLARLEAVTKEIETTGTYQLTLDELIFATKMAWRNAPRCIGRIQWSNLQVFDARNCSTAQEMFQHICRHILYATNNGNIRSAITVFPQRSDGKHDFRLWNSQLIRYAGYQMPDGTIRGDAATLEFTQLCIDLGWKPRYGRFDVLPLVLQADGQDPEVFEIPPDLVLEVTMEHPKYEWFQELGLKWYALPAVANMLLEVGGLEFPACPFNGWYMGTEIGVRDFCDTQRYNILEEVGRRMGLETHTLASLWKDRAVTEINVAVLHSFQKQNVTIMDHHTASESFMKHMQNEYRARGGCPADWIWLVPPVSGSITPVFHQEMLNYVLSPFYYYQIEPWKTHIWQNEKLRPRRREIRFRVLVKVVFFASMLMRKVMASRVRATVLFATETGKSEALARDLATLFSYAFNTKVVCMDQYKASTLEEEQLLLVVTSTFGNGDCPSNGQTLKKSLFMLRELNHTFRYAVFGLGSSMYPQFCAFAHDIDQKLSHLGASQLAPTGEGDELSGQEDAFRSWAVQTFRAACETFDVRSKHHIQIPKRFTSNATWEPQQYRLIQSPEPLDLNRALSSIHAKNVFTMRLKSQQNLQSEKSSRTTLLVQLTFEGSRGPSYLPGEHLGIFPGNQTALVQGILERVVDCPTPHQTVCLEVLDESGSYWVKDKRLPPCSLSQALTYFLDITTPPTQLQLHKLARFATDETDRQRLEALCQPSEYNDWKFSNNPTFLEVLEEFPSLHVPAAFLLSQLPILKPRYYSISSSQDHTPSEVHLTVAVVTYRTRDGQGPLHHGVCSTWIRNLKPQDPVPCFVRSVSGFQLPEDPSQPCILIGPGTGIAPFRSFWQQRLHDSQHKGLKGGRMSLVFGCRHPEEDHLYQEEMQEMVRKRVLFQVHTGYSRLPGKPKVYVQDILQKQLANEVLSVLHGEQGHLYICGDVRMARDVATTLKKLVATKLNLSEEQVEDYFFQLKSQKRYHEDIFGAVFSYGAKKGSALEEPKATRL

[6] = molecular target: T2, Prostaglandin G/H synthase 2 (Mus musculus) (UniProt Q05769); experiment: In vitro activity at a concentration of 10 uM against Prostaglandin G/H synthase 2
T2 sequence (whole entry): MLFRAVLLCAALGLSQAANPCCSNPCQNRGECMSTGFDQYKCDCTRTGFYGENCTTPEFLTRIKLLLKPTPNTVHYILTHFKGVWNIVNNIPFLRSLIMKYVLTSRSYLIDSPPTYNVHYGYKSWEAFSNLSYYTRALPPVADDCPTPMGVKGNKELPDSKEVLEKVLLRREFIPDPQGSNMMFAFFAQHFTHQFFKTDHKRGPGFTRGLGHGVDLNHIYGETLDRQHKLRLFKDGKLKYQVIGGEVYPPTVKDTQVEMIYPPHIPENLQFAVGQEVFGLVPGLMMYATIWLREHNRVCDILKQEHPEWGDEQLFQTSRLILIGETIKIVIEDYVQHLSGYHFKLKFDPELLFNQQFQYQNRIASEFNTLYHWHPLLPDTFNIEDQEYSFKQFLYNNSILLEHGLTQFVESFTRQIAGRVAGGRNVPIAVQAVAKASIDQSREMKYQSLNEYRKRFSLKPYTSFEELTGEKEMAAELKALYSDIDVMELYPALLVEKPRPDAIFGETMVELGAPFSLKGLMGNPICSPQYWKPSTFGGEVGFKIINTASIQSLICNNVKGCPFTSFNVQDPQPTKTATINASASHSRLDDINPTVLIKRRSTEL

[7] = species: Mus musculus; experiment: as §3; type: functional, organism-based; procedure, shortened: as §4
[8] = species: Mus musculus; experiment: Compound was evaluated to inhibit Nitrite accumulation in simulated macrophages; type: functional
[9] = species: Mus musculus; experiment: Compound was evaluated to inhibit PGE-2 accumulation in simulated macrophages; type: functional
Procedure, shortened: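 Adherent thioglycolate-elicited mouse peritoneal macrophages were stimulated with E. coli LPS (10 µg/mL) for 24 h at 37 °C in the presence of compound at 10 µM or vehicle. Supernatant PGE₂ was measured by radioimmunoassay and expressed as % inhibition, mean ± SEM, n = 6-9.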

Prostaglandin G/H synthase 1 (Homo sapiens), sequence (P23219 whole entry): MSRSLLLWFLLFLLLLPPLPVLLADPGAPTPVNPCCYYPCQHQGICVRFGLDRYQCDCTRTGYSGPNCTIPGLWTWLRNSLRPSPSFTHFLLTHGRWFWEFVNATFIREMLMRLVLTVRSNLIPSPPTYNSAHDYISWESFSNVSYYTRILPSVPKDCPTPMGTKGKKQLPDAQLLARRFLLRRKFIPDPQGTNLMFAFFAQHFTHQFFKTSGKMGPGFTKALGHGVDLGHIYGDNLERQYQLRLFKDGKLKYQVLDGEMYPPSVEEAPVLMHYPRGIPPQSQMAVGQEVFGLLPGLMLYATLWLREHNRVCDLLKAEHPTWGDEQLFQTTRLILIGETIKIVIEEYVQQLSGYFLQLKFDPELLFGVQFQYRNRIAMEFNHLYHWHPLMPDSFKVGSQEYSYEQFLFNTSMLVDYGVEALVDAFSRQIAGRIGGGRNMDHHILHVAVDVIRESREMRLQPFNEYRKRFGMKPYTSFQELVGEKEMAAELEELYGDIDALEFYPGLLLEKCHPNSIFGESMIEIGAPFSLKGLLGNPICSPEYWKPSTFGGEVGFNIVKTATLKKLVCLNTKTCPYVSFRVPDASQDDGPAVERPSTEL

SMILES | IC50 [1] [nM] | Inhibition [2] [%] | Inhibition [3] [%] | Activity ((ng of TXB2) (mg of protein)-1) [4] | Activity (pM of citrulline min-1 (mg of protein)-1) [5] | Activity ((ng of PGE2) (mg of protein)-1) [6] | IC50 [7] [nM] | IC50 [8] [nM] | IC50 [9] [nM]
CS(=O)(=O)Nc1ccc([N+](=O)[O-])cc1OC1CCCCC1 [NS-398] | 3.1 |  |  |  |  |  |  |  | 
N#Cc1cc2c(nc1N1CCOCC1)sc1c(N3CCSCC3)nnnc12 |  | 36.1 | 31.4 |  |  |  |  |  | 
CC1CCN(c2nc3sc4c(Cl)nnnc4c3cc2C#N)CC1 |  | 49 | 6.1 | 130 |  |  |  |  | 
CC(=O)c1ccc(N2CCN(c3nnnc4c3sc3nc(N5CCN(Cc6ccccc6)CC5)c(C#N)cc34)CC2)cc1 |  | 50.1 | 51.6 | 134 | 13.5 | 15.8 |  |  | 
CC1CCN(c2nc3sc4c(N5CCC(C)CC5)nnnc4c3cc2C#N)CC1 |  | 52.1 | 37.8 | 124 | 12.4 | 13.9 |  |  | 
CC(=O)c1ccc(N2CCN(c3nnnc4c3sc3nc(N5CCOCC5)c(C#N)cc34)CC2)cc1 |  | 34.6 | 45.6 | 142 | 14.2 | 16.6 |  |  | 
N#Cc1cc2c(nc1N1CCC(Cc3ccccc3)CC1)sc1c(Cl)nnnc12 |  | 57.9 | 48.8 | 128 | 13.1 |  |  |  | 
C[C@@H]1C[C@H]2[C@@H]3CCC4=CC(=O)C=C[C@]4(C)[C@@]3(F)[C@@H](O)C[C@]2(C)[C@@]1(O)C(=O)CO [DEXAMETHASONE] | 1 |  |  |  |  |  | 35.8 |  | 
CC(=O)c1ccc(N2CCN(c3nc4sc5c(Cl)nnnc5c4cc3C#N)CC2)cc1 | 900 | 94.5 | 44.7 | 104 | 14.1 |  | 11200 |  | 
N=C(N)NN [PIMAGEDINE] |  |  |  |  | 5.4 |  | 25100 |  | 
CC1CCN(c2nnnc3c2sc2nc(N4CCOCC4)c(C#N)cc23)CC1 |  | 89.6 | 88.7 | 130 | 13.1 | 13 |  | 3400 | 600
N#Cc1cc2c(nc1NCc1ccccc1)sc1c(N3CCOCC3)nnnc12 |  | 28.5 | 41.1 |  |  |  |  |  | 
CN1CCN(c2nnnc3c2sc2nc(NCc4ccccc4)c(C#N)cc23)CC1 |  | 56.4 | 14.1 |  |  |  |  |  | 
COc1ccc2c(c1)c(CC(=O)O)c(C)n2C(=O)c1ccc(Cl)cc1 |  |  |  | 63.8 |  |  |  |  | 
N#Cc1cc2c(nc1N1CCOCC1)sc1c(N3CCNCC3)nnnc12 |  | 31.3 | 43.3 | 149 | 15.1 | 16.5 |  |  | 
N#Cc1cc2c(nc1N)sc1c(Cl)nnnc12 |  | 1 | 13.9 |  |  |  |  |  | 
N#Cc1cc2c(nc1NCc1ccccc1)sc1c(Br)nnnc12 |  | 0.4 | 12.2 |  |  |  |  |  | 
N#Cc1cc2c(nc1N1CCOCC1)sc1c(Cl)nnnc12 |  | 59.5 | 51.8 | 112 | 14 |  |  |  | 
CC(=O)c1ccc(N2CCN(c3nnnc4c3sc3nc(N5CCC(C)CC5)c(C#N)cc34)CC2)cc1 |  | 45.6 | 42.6 | 127 | 12.5 | 14.3 |  |  | 
CN1CCN(c2nnnc3c2sc2nc(N4CCN(Cc5ccccc5)CC4)c(C#N)cc23)CC1 |  | 55.1 | 50.6 | 123 | 13.1 | 14.6 |  |  | 
